# Screens from PubChem.
# XBP1 UPR activ – activators of adaptive arm of unfolded protein response (XBP1). CHO-XBP1 luciferase reporter, IRE1-XBP1 UPR activation, luminescence; percent of tunicamycin response, DMSO as zero. activation, % at 20 µM. AID 463104. 330,000 compounds, 0.33% hits;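 active = versus positive control, 20 µM dose yields 30% or more activation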;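 also: 100% = tunicamycin at 10 µg/mL and 0% = DMSO only wells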
#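 Material: CHO cell line with stable XBP1 luciferase reporter; buffer or medium: F12 medium containing 10% fetal bovine serum; compound: single point, 20 µM final compound, 1% DMSO; incubation: 6 h treatment, 37 °C; measured by: glow luminescence from Steady-Glo reagent; evaluation: activation, % of tunicamycin; control set: tunicamycin high, DMSO low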
# UBC13 polyUb – inhibitors of human UBC13 polyubiquitin chain formation; P61088; TR-FRET; inhibition, % at 20 µM; 330,000 compounds, 0.47% hits; in the data active = inhibition above about 45%, passing the limit was not always enough
# Mdm2-MdmX inh – disrupts the human Mdm2-MdmX interaction; SaOS-2 split-luciferase Mdm2/MdmX complementation, luminescence; O15151+Q00987; 330,000 compounds, 3% hits; inhibition, % at 8 µM;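 active = inhibition of at least 50% at 8 µM in the primary screen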
# Target sequence (O15151 whole entry, looked up): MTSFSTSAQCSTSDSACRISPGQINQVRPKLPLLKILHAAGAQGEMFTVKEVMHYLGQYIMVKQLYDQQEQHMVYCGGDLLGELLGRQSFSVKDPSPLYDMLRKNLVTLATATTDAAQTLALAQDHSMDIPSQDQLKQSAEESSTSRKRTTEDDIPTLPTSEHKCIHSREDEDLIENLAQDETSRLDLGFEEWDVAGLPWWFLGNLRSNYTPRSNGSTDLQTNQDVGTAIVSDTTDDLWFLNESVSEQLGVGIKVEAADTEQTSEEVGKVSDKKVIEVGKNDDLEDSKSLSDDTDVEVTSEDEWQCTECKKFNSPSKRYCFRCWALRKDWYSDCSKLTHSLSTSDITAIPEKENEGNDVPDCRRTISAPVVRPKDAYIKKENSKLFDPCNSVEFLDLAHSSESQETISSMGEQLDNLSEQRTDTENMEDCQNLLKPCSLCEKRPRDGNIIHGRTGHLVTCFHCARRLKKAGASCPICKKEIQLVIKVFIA
# Target sequence (Q00987 whole entry, looked up): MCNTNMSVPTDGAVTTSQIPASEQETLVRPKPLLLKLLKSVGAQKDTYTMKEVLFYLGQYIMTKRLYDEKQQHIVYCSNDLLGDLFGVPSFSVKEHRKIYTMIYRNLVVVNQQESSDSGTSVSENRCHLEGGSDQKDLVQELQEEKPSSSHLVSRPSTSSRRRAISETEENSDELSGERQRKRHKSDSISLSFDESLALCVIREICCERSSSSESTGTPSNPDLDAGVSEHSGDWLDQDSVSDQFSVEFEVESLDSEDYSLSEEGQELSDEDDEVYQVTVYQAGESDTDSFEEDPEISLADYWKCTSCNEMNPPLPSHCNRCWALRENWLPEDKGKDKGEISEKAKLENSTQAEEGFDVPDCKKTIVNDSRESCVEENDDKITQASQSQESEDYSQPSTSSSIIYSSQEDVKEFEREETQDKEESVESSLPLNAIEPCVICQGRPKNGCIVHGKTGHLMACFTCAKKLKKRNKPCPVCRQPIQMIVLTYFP
# CHOP UPR activ – activators of apoptotic arm of unfolded protein response (CHOP). CHO-CHOP luciferase reporter, UPR activation, luminescence; percent of tunicamycin response over DMSO baseline. activation, % at 10 µM. 330,000 compounds, 0.34% hits;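 active = at 10 µM dose, activation of 40% or more, normalized to positive control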;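 also: 100% = tunicamycin at 10 µg/mL and 0% = DMSO alone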
#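 System: CHO-CHOP luciferase reporter cell line; amount: 500 cells/well; buffer or medium: F12 medium containing 10% fetal bovine serum; incubation: 6 h compound exposure at 37 °C after overnight seeding; measured by: luciferase luminescence after 10 min with Steady-Glo reagent; evaluation: % reporter activation, DMSO baseline versus tunicamycin full activation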
# Apaf1 inhib – blocks human Apaf-1 apoptosome activity | inhibition, % at 20 µM | O14727 | reconstituted apoptosome caspase-3 activity, DEVD-Rh110 fluorescence | 330,000 compounds, 0.71% hits | AID 489030; active = inhibition of at least 40% at 20 µM;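 also: plate controls were DMSO wells for no effect and DEVD-CHO caspase inhibitor wells for full effect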
#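 System – cell-free apoptosome with Apaf-1, procaspase-3 and caspase-9 · Buffer or medium – pH 7.5 Hepes buffer with CHAPS, BSA, DTT · Also added – cytochrome c with DEVD-Rh110 · Times – 30 min compound preincubation, 50 min activation, room temperature · Technique – Rh110 fluorescence intensity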
# Mdm2 MdmX conf – confirmation of human Mdm2/MdmX interaction inhibitors. Mdm2-MdmX binding, luminescent assay. 10,000 compounds, 55% hits. inhibition, % at 8 µM. shares compounds with Mdm2-MdmX inh; in the data active = inhibition above about 40%
# FLuc counter – counter-screen for Mdm2/MdmX inhibitors: full-length luciferase; shares compounds with Mdm2-MdmX inh; SaOS-2 full-length luciferase counterscreen, luminescence; inhibition, % at 8 µM; 6,200 compounds, 77% hits; AID 504607;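 active = mean inhibition at 8 µM reaching about 37%, which flags the compound as non-specific, limit read from the data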;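 also: p53-null SaOS-2 cells with luciferase driven by a doxycycline-inducible promoter; compound on cells about two nights before reading with doxycycline added after day one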
# Active calls of the source: *; i = inactive; ? = inconclusive; . = not tested or not shown. This is a sample that favours compounds with a hit; in the whole collection about 4.1% have one here.
SMILES,XBP1 UPR activ,UBC13 polyUb,Mdm2-MdmX inh,CHOP UPR activ,Apaf1 inhib,Mdm2 MdmX conf,FLuc counter
CCOC(=O)c1c(NC(=O)COC(=O)/C=C/c2ccco2)sc2c1CC(C)(C)NC2(C)C,9.7,13.4,31.9,0.3,36.8,.,.
O=C1/C(=C/c2ccccc2Cl)SC(=S)N1CCCC(=O)N(CCO)c1ccccc1,-5.2,6.3,97.8*,-1.4,20.3,15.4,.
O=C(CCCN1C(=O)/C(=C/c2ccccc2Cl)SC1=S)Nc1cccnc1,-6.3,-1.0,86.5*,-3.9,29.6,72.8*,8.3
COc1ccc(CCNC(=O)c2ccc(CN3CCC(Cc4ccccc4)CC3)cc2)cc1OC,-1.4,17.8,36.3,0.1,9.2,.,.
COc1cccc2c1C(=O)c1c(O)c3c(c(O)c1C2=O)C[C@@](O)(C(=O)CO)C[C@@H]3O[C@H]1C[C@H](N)[C@@H](O)[C@H](C)O1,-5.7,-160.7,94.2*,-0.7,55.8*,99.5*,4.0
CC(=O)Nc1ccc(NC(=O)COC(=O)c2c3c(nc4ccccc24)CCN(Cc2ccccc2)C3)cc1,4.9,7.4,50.9*,4.4,4.7,56.2*,84.0*
COCCNCC(=O)N1CCCCCC1,0.1,14.8,0.4,1.1,-4.4,.,.
CCn1c2ccccc2c2cc([N+](=O)[O-])ccc21,-3.2,-7.6,-3.9,0.4,5.2,.,.
COc1ccc2cc(C(=O)/C=C/c3cc(OC)c(O)c(OC)c3)ccc2c1,11.6,-8.0,0.1,5.3,3.6,.,.
COc1ccc(-c2nc(-c3ccc(NC(=O)c4ccncc4)cc3)no2)cc1OC,-3.2,13.5,69.5*,0.9,9.2,81.5*,81.5*
COc1ccc(-c2oc(=O)c3cc(OC)c(OC)cc3c2/C=C/c2cccc([N+](=O)[O-])c2)cc1,11.3,-14.4,54.0*,0.4,3.7,14.6,.
O=c1c(O[C@@H]2O[C@H](CO)[C@@H](O)[C@H](O)[C@H]2O)c(-c2ccc(O)cc2)oc2cc(O)cc(O)c12,0.3,-15.1,-19.8,1.7,-3.4,.,.
COc1ccc(C(=O)Nc2nc3cc(OC)c(OC)cc3c(=O)[nH]2)cc1,-0.2,-2.4,71.0*,1.9,6.4,-9.9,.
COCCNC(=O)Cc1c(C)c2c(cc(C)c3c(C(C)(C)C)coc32)oc1=O,15.2,21.4,66.8*,4.6,16.8,44.5*,64.1*
COc1ccc(NC(=O)c2cc(-c3ccc4c(c3)OCO4)on2)cc1OC,1.8,-0.5,67.9*,0.9,-0.2,44.8*,97.1*
COc1ccccc1CCNC(=O)c1ccccc1SCC(=O)N1CCCC1,-3.2,5.8,27.3,0.2,-13.5,.,.
Cc1ccc2nc(C)cc(C(=O)OCC(=O)Nc3cccnc3Cl)c2c1,1.0,6.8,6.1,0.5,-0.8,.,.
Cc1ccnc(NS(=O)(=O)c2ccc(NC(=O)CC(C)c3ccccc3)cc2)n1 (configuration not stated),-4.0,0.3,-1.3,0.0,3.3,.,.
COc1ccc(CN2CCC(C(=O)NCCc3ccc(OC)c(OC)c3)CC2)c(OC)c1,0.3,2.1,-7.5,-0.6,0.6,.,.
COc1ccc(C(NC(C)=O)c2cc(Cl)c3cccnc3c2O)cc1OC (configuration not stated),-2.0,-25.3,68.2*,-0.4,-2.4,76.1*,39.8*
O=C1C(Cl)=C(Nc2cccc(O)c2)C(=O)N1Cc1ccccc1,0.0,8.0,52.2*,0.4,1.7,20.8,.
CC(C)(CNC(=O)c1ccc(-c2ccccc2Cl)o1)N1CCOCC1,-0.5,-3.6,-12.0,6.7,19.5,.,.
CC(C)=CCc1cc(-c2oc3cc(O)cc(O)c3c(=O)c2O)ccc1O,2.1,-7.4,7.5,0.9,-11.0,.,.
CCN1/C(=C/C=C/C=C/c2sc3ccccc3[n+]2CC)Sc2ccccc21,-7.8,?,91.1*,9.8,79.8*,81.7*,43.6*
COc1ccc(-c2nc3ccc(C)cn3c2NCc2ccccc2)cc1SC1CCCCC1,-7.1,15.5,52.9*,-7.2,-5.9,31.3,.
O=c1oc(-c2ccccc2Br)nc2ccccc12,14.9,9.0,64.7*,5.2,7.1,50.1*,47.2*
